pIC50: −log10 of the molar value. One block for each molecule: values may come before it.
Key:
[1] = system: Blood; assay: Inhibition of LPS-induced TNFalpha production in human whole blood; format: functional, tissue-based
[2] = target: T1, Cytochrome P450 1A2 (Homo sapiens, UniProt P05177); assay: Inhibition of CYP1A2 at < 25 uM; format: ADME
T1 sequence (P05177 whole entry): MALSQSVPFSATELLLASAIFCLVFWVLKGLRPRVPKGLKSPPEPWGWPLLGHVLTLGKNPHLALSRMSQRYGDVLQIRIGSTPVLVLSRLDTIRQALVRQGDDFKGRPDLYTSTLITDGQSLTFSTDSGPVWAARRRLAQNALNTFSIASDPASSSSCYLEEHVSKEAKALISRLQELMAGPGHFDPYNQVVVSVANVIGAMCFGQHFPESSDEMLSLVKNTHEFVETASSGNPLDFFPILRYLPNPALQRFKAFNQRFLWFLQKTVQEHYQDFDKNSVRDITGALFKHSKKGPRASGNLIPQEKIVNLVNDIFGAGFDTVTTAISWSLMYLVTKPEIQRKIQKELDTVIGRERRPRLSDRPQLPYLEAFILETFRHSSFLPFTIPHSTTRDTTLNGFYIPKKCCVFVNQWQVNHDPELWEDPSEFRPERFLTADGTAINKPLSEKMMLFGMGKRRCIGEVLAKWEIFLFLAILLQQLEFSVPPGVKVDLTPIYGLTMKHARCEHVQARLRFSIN

[3] = in vitro; conditions: human, Caco-2
[4] = AUC in Wistar rat at 1 mg/kg, iv; format: ADME, organism-based; design: dose 1 mg/kg, route intravenous; conditions: plasma
How it was run: (§1)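 Wistar rats, single dose either iv 1 mg/kg in 40% PEG + 0.4% HCl 1 N, or oral 10 mg/kg in 0.5% methylcellulose + 0.1% Tween 80; plasma PK parameters reported as mean values (n = 2).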

[5] = Clearance in beagle dog at 1 mg/kg, iv; format: ADME, organism-based, Canis lupus familiaris; design: dose 1 mg/kg, route intravenous; conditions: in vivo
How it was run: (§2)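 Beagle dogs dosed 1 mg/kg iv or 1 mg/kg po; pharmacokinetic parameters reported as mean values of n = 2 animals.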

[6] = Passive permeability from basolateral to apical side in human Caco2 cells at 12.5 uM; format: ADME, cell-based; conditions: Caco-2, read-out: permeability
How it was run: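 Caco-2 monolayer, test compound 12.5 µM; passive apparent permeability measured in both AB and BA directions, reported in 10^-6 cm/s.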

[7] = system: Rattus norvegicus; assay: Antiarthritic effect in rat adjuvant-induced arthritis model assessed as inhibition of right paw edema at 3 mg/kg, po dosed daily during last 10 days of test; format: functional; conditions: 240 h
How it was run: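 Arthritis induced by complete Freund's adjuvant injected into left hind paw; oral compound daily over final 10 days of protocol; right (non-injected) paw volume monitored, result as % inhibition of oedema.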

[8] = Volume of distribution at steady state in Wistar rat at 1 mg/kg, iv; format: ADME, organism-based; design: dose 1 mg/kg, route intravenous; conditions: in vivo, read-out: Vdss; how it was run: as §1
[9] = target: Cytochrome P450 2C9 (Homo sapiens, UniProt P11712); assay: Inhibition of CYP2C9 at < 25 uM; format: ADME
[10] = Oral bioavailability in beagle dog at 1 mg/kg; format: ADME, organism-based, Canis lupus familiaris; conditions: in vivo; how it was run: as §2
[11] = target: Cytochrome P450 2D6 (Homo sapiens, UniProt P10635); assay: Inhibition of CYP2D6 at < 25 uM; format: ADME
[12] = system: CHO; assay: Cytotoxicity against CHO cells at 200 uM; format: cell-based, Cricetulus griseus; conditions: chinese hamster
[13] = Oral bioavailability in Wistar rat at 10 mg/kg; format: ADME, organism-based; conditions: in vivo; how it was run: as §1
[14] = system: CHO; assay: Toxicity against CHO cells; format: cell-based, Cricetulus griseus; conditions: chinese hamster
[15] = Stability in rat hepatic microsomes assessed as compound turnover at 5 uM incubated for 30 mins in presence of NADPH; format: ADME; conditions: liver microsomes, read-out: Drug degradation
How it was run: (§3)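 Rat or human hepatic microsomes (1 mg/mL) with NADPH, test compound 5 µM, 30 min at 37 °C; readout is % turnover of parent.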

[16] = Cmax in beagle dog at 1 mg/kg, po; format: ADME, organism-based, Canis lupus familiaris; design: dose 1 mg/kg, route oral; conditions: in vivo; how it was run: as §2
[17] = AUC in beagle dog at 1 mg/kg, po; format: ADME, organism-based, Canis lupus familiaris; design: dose 1 mg/kg, route oral; conditions: plasma; how it was run: as §2
[18] = AUC in Wistar rat at 10 mg/kg, po; format: ADME, organism-based; design: dose 10 mg/kg, route oral; conditions: plasma; how it was run: as §1
[19] = target: Cytochrome P450 2C19 (Homo sapiens, UniProt P33261); assay: Inhibition of CYP2C19 at < 25 uM; format: ADME
[20] = Protein binding in human plasma; format: ADME, cell-free; conditions: read-out: PPB (converted)
[21] = Stability in human hepatic microsomes assessed as compound turnover at 5 uM incubated for 30 mins in presence of NADPH; format: ADME; conditions: liver microsomes, read-out: Drug degradation; how it was run: as §3
[22] = Clearance in Wistar rat at 1 mg/kg, iv; format: ADME, organism-based; design: dose 1 mg/kg, route intravenous; conditions: in vivo; how it was run: as §1
[23] = AUC in beagle dog at 1 mg/kg, iv; format: ADME, organism-based, Canis lupus familiaris; design: dose 1 mg/kg, route intravenous; conditions: plasma; how it was run: as §2
[24] = target: T2, RAF proto-oncogene serine/threonine-protein kinase (Homo sapiens, UniProt P04049); assay: Inhibition of c-Raf
[25] = Half life in beagle dog at 1 mg/kg, iv; format: ADME, organism-based, Canis lupus familiaris; design: dose 1 mg/kg, route intravenous; conditions: in vivo; how it was run: as §2
[26] = Cmax in Wistar rat at 10 mg/kg, po; format: ADME, organism-based; design: dose 10 mg/kg, route oral; conditions: in vivo; how it was run: as §1
[27] = system: Rattus norvegicus; assay: Inhibition of TNFalpha release in rat LPS-induced endotoxemia model dosed orally 1 hr prior to LPS challenge and measured 1.5 hrs post LPS challenge; format: functional; conditions: po
How it was run: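 Rats given compound orally 1 h before LPS challenge to induce endotoxemia; plasma TNFα quantified 1.5 h after LPS, at peak TNF production.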

[28] = Protein binding in rat plasma; format: ADME, cell-free; conditions: read-out: PPB (converted)
[29] = Half life in Wistar rat at 1 mg/kg, iv; format: ADME, organism-based; design: dose 1 mg/kg, route intravenous; conditions: in vivo; how it was run: as §1
[30] = target: Cytochrome P450 3A4 (Homo sapiens, UniProt P08684); assay: Inhibition of CYP3A4 at < 25 uM; format: ADME
[31] = Volume of distribution at steady state in beagle dog at 1 mg/kg, iv; format: ADME, organism-based, Canis lupus familiaris; design: dose 1 mg/kg, route intravenous; conditions: in vivo, read-out: Vdss; how it was run: as §2
[32] = target: T3, Proto-oncogene tyrosine-protein kinase receptor Ret (Homo sapiens, UniProt P07949); assay: Inhibition of RET
[33] = target: T2, RAF proto-oncogene serine/threonine-protein kinase; assay: Inhibition of c-Raf at 10 uM
How it was run: (§4)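 Upstate 55-kinase panel; single inhibitor concentration 10 µM, duplicate wells, ATP at the Km of each kinase.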

[34] = system: CHO; assay: Cytotoxicity against CHO cells; format: cell-based; conditions: Cricetulus griseus
[35] = target: T3, Proto-oncogene tyrosine-protein kinase receptor Ret; assay: Inhibition of RET at 10 uM; how it was run: as §4

Chain of Cytochrome P450 2C9 (P11712 whole entry): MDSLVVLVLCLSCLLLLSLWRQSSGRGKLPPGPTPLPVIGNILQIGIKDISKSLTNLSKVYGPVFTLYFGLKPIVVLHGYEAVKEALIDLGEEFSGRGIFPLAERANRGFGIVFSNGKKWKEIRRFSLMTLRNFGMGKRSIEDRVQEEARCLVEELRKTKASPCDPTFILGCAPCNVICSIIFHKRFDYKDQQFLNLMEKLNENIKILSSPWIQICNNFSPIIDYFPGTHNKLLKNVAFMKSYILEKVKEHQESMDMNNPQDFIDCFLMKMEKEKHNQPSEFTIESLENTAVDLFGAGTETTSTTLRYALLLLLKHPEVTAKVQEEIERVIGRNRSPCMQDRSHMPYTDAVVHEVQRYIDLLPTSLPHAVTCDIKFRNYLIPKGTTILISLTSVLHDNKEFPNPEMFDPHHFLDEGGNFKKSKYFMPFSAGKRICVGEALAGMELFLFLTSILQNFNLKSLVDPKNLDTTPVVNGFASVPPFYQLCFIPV
Chain of Cytochrome P450 2C19 (P33261 whole entry): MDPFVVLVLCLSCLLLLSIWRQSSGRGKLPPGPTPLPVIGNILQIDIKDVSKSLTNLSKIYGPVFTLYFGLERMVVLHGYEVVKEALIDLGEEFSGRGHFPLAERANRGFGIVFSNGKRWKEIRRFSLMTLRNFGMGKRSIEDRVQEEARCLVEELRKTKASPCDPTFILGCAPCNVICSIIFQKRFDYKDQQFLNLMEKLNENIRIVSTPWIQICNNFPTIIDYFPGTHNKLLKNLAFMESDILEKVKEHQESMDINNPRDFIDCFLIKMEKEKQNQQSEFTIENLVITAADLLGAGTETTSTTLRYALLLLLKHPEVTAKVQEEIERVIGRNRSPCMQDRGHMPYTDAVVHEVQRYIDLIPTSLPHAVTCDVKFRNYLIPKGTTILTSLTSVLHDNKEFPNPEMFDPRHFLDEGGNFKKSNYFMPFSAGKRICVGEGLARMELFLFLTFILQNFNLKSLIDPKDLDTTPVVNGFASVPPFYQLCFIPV
Chain of Cytochrome P450 2D6 (P10635 whole entry): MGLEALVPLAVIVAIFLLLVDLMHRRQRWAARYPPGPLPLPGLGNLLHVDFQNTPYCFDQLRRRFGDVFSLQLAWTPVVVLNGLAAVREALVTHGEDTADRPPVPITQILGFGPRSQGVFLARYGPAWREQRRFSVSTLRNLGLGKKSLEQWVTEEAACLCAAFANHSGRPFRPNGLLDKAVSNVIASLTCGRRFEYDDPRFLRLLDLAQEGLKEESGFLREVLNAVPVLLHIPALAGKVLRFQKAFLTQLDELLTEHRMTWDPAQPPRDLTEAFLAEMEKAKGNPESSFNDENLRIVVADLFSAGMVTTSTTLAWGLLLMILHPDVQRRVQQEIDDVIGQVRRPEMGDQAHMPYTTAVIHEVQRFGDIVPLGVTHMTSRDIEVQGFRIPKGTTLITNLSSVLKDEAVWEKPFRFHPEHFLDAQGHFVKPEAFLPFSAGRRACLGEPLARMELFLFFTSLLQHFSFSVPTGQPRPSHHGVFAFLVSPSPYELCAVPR
Chain of Cytochrome P450 3A4 (P08684 whole entry): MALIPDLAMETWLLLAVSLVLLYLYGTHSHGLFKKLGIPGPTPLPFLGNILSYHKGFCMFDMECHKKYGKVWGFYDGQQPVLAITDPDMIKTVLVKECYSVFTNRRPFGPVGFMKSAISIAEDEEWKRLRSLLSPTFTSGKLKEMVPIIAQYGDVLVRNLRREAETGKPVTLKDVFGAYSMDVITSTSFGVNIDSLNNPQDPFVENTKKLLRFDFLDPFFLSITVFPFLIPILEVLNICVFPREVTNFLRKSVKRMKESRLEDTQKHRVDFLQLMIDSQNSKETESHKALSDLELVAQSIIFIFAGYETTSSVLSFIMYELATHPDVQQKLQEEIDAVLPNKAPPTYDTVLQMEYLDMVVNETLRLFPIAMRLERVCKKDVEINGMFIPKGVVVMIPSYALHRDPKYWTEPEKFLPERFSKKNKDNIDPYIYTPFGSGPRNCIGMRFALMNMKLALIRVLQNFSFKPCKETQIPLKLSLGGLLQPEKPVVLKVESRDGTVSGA
T2 sequence (P04049 whole entry): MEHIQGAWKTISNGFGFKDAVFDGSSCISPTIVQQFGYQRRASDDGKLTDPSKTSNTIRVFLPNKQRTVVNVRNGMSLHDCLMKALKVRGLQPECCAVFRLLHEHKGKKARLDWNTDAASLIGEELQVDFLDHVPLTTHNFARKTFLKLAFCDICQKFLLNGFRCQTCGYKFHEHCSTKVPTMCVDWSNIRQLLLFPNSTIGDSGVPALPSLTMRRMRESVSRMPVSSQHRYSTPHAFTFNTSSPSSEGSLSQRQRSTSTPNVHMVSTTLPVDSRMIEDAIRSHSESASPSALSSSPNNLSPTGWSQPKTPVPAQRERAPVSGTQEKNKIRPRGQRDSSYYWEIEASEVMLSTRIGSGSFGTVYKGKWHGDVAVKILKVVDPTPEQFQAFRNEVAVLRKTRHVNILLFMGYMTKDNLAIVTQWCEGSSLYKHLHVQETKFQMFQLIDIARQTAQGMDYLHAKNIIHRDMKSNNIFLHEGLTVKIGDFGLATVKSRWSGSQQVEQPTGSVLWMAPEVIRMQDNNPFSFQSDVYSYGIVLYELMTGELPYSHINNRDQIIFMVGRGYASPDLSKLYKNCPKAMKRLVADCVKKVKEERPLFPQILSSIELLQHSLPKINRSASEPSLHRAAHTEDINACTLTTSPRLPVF
T3 sequence (P07949 whole entry): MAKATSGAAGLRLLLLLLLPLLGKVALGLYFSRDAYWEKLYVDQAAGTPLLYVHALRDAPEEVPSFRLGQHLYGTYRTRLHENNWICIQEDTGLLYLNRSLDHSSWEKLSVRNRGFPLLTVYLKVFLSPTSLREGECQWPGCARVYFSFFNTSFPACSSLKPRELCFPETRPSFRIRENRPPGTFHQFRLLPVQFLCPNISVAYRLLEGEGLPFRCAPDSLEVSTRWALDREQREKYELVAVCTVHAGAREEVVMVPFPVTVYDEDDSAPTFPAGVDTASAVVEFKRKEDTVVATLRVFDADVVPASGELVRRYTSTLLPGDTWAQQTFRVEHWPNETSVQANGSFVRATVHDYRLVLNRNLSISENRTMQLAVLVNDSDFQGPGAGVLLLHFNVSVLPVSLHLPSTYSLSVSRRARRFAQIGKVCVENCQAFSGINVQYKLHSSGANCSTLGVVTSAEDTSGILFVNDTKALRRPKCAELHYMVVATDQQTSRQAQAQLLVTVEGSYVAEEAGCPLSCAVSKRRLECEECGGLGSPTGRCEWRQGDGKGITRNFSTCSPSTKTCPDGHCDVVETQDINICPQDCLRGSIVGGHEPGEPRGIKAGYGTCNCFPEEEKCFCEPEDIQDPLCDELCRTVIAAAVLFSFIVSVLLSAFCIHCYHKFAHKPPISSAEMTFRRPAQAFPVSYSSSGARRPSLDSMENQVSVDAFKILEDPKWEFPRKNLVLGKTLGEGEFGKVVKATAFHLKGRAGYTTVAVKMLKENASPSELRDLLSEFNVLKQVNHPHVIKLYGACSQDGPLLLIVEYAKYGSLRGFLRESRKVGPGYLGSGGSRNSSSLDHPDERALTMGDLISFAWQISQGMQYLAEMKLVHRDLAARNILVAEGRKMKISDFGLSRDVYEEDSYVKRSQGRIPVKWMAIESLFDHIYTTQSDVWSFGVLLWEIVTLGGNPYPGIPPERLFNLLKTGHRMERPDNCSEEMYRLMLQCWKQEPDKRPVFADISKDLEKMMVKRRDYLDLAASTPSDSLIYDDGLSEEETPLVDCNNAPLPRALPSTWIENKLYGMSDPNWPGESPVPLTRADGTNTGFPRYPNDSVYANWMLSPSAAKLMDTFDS

SMILES: Cc1c(F)cc(C(=O)NC2CC2)cc1-c1ccn2c(C3(C)CC3)nnc2c1
pIC50 [1]: 6.93

SMILES: Cc1ccc(C(=O)NC2CC2)cc1-c1ccn2c(-c3ccccc3Cl)nnc2c1
pIC50 [1]: 7.70

SMILES: Cc1c(F)cc(C(=O)NC2CC2)cc1-c1ccn2c(C3CC3)nnc2c1
pIC50 [1]: 6.67

SMILES: Cc1c(F)cc(C(=O)NC2CC2)cc1-c1c(F)cn2c(-c3ccncc3Cl)nnc2c1F
pIC50 [1]: < 5.30

SMILES: Cc1c(F)cc(C(=O)NC2CC2)cc1-c1c(F)cn2c(C(C)(C)C)nnc2c1F
pIC50 [1]: 6.94
inhibition (INH) [2]: Not Active
Papp A→B at 12.5 µM [3]: 41 ×10⁻⁶ cm/s
AUC [4]: 8010 ng·h/mL
clearance [5]: 2.7 mL/min/kg
Papp B→A at 12.5 µM [6]: 25 ×10⁻⁶ cm/s
inhibition in vivo at 3 mg/kg [7]: 67%
Vd [8]: 0.57 L/kg
inhibition (INH) [9]: Not Active
pIC50 [32]: 5.70
bioavailability [10]: 79%
inhibition (INH) [11]: Not Active
Activity [12]: 33%
bioavailability [13]: 50%
Activity [14]: Non-toxic
metabolised at 0.5 h, 5 µM [15]: < 5%
Cmax [16]: 185 ng/mL
AUC [17]: 5060 ng·h/mL
AUC [18]: 38600 ng·h/mL
inhibition (INH) [19]: Not Active
fraction unbound [20]: 0.21
metabolised at 0.5 h, 5 µM [21]: 6%
clearance [22]: 2.3 mL/min/kg
AUC [23]: 6440 ng·h/mL
half-life [25]: 7.3 h
Cmax [26]: 3470 ng/mL
ED50 [27]: 1.36 mg/kg
fraction unbound [28]: 0.25
half-life [29]: 3.3 h
inhibition (INH) [30]: Not Active
Vd [31]: 1.6 L/kg

SMILES: Cc1c(F)cc(C(=O)NC2CC2)cc1-c1ccn2c(C(C)(C)O)nnc2c1
pIC50 [1]: 6.98

SMILES: Cc1c(F)cc(C(=O)NC2CC2)cc1-c1ccn2c(C(C)(C)C)nnc2c1
pIC50 [1]: 7.32
inhibition (INH) [2]: Not Active
Papp A→B at 12.5 µM [3]: 27 ×10⁻⁶ cm/s
AUC [4]: 2670 ng·h/mL
clearance [5]: 6.2 mL/min/kg
inhibition [33]: 66%
Papp B→A at 12.5 µM [6]: 23 ×10⁻⁶ cm/s
Vd [8]: 1.3 L/kg
pIC50 [34]: 3.97
inhibition (INH) [9]: Not Active
inhibition (INH) [11]: Not Active
bioavailability [13]: 66%
Activity [14]: Non-toxic
metabolised at 0.5 h, 5 µM [15]: < 5%
AUC [18]: 17800 ng·h/mL
inhibition (INH) [19]: Not Active
fraction unbound [20]: 0.16
metabolised at 0.5 h, 5 µM [21]: < 5%
clearance [22]: 6.5 mL/min/kg
inhibition [35]: 66%
AUC [23]: 2770 ng·h/mL
half-life [25]: 3.5 h
Cmax [26]: 2580 ng/mL
fraction unbound [28]: 0.21
half-life [29]: 3.8 h
inhibition (INH) [30]: Not Active
Vd [31]: 1.6 L/kg

More lines, main results first:

pIC50 [1]: 6.39
SMILES: Cc1c(F)cc(C(=O)NC2CC2)cc1-c1ccn2c(C3CCOCC3)nnc2c1

pIC50 [1]: 6.84
SMILES: CC(C)(C)c1nnc2ccc(Sc3ccc(F)cc3F)cn12

pIC50 [1]: 6.09
SMILES: Cc1c(F)cc(C(=O)NC2CC2)cc1-c1c(F)cn2c(C(C)(C)N)nnc2c1F

pIC50 [1]: 7.08
SMILES: Cc1c(F)cc(C(=O)NC2CC2)cc1-c1ccn2c(C(C)(C)N(C)C)nnc2c1

pIC50 [1]: 7.52
inhibition (INH) [2]: Not Active
Papp A→B at 12.5 µM [3]: 15 ×10⁻⁶ cm/s
AUC [4]: 2120 ng·h/mL
clearance [5]: 9.9 mL/min/kg
Papp B→A at 12.5 µM [6]: 18 ×10⁻⁶ cm/s
Vd [8]: 2 L/kg
inhibition (INH) [9]: Not Active
bioavailability [10]: 75%
inhibition (INH) [11]: Not Active
bioavailability [13]: 93%
metabolised at 0.5 h, 5 µM [15]: < 5%
Cmax [16]: 215 ng/mL
AUC [17]: 1260 ng·h/mL
AUC [18]: 19400 ng·h/mL
inhibition (INH) [19]: Not Active
fraction unbound [20]: 0.42
metabolised at 0.5 h, 5 µM [21]: < 5%
clearance [22]: 7.8 mL/min/kg
AUC [23]: 1690 ng·h/mL
pIC50 [24]: 5.49
half-life [25]: 2.5 h
Cmax [26]: 2600 ng/mL
fraction unbound [28]: 0.39
half-life [29]: 3.4 h
inhibition (INH) [30]: Not Active
Vd [31]: 1.7 L/kg
SMILES: Cc1ccc(C(=O)NC2CC2)cc1-c1ccn2c(C(C)(C)C)nnc2c1
inhibition in vivo at 3 mg/kg [7]: 60%
Activity [12]: 50%
Activity [14]: Non-toxic
ED50 [27]: 0.26 mg/kg

pIC50 [1]: 6.94
SMILES: Cc1c(F)cc(C(=O)NC2CC2)cc1-c1ccn2c(C(C)C)nnc2c1

pIC50 [1]: 6.17
SMILES: Cc1ccc(C(=O)NC2CC2)cc1-c1ccn2c(C3CCC3)nnc2c1

pIC50 [1]: 6.63
SMILES: Cc1ccc(C(=O)NC2CC2)cc1-c1ccn2c(C3(C)CC3)nnc2c1

pIC50 [1]: 7.08
SMILES: Cc1c(F)cc(C(=O)NC2CC2)cc1-c1ccn2c(-c3ccncc3Cl)nnc2c1

From ChEMBL document CHEMBL2086331, “Novel triazolopyridylbenzamides as potent and selective p38α inhibitors” (Bioorg Med Chem Lett, 2012)
